Data taken from ChEMBL document CHEMBL2010762, “Synthesis of novel 9-O-N-aryl/aryl-alkyl amino carbonyl methyl substituted berberine analogs and evaluation of DNA binding aspects” (Bioorg Med Chem, 2012).
Calls of active or inactive are those of the source. The rule behind the calls is not given here.

How the values were obtained:
Format in all cases: nucleic-acid assay
Details in all cases: Bos taurus
Nucleic Acid [1] = test: Binding affinity to calf thymus DNA assessed as change in melting temperature by thermal denaturation assay
Outline: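 CT DNA alone or with alkaloid, 10 mM citrate-phosphate buffer pH 7.0. Absorbance at 260 nm was followed while heating from 20 to 100 °C at 0.5 °C/min in 1 cm quartz cuvettes. ΔTm was taken at saturation.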

Nucleic Acid [2] = test: Binding affinity to calf thymus DNA assessed as fluorescence quenching by fluorescence spectroscopy analysis
Outline: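 Ferrocyanide quenching of alkaloid fluorescence, free and bound to CT DNA, at constant P/D (base pair/alkaloid). KCl and K4[Fe(CN)6] solutions were mixed in different ratios at fixed total ionic strength in 10 mM CP buffer pH 7.0. Intensity was read against rising ferrocyanide. Stern–Volmer quenching constant (Ksv). At least four measurements were averaged per set.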

Nucleic Acid [3] = test: Binding affinity to calf thymus DNA in citrate-phosphate buffer at pH 7 assessed as change in viscosity by hydrodynamic method
Outline: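 Relative viscosity of CT DNA in 10 mM CP buffer pH 7.0 at 20 °C with increasing alkaloid (varying D/P), mixed by slow nitrogen bubbling. Flow times were measured in triplicate to 0.01 s. Contour length increase (L/Lo) was plotted against r.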

Nucleic Acid [4] = test: Binding affinity to calf thymus DNA in citrate-phosphate buffer at pH 7 by circular dichroism spectral analysis
Outline: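 CD spectra of CT DNA titrated with increasing alkaloid in 10 mM CP buffer pH 7.0 at 20 °C. Output is molar ellipticity, [θ] = [θ]obs/10lC.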

Row | ΔTm (Nucleic Acid [1]) [°C] | KSV (Nucleic Acid [2]) [M⁻¹] | Activity (Nucleic Acid [3]) | Activity (Nucleic Acid [4]) | Compound
1 | 12 | 37 | Active | – | COc1ccc2cc3[n+](cc2c1OCC(=O)NCCc1ccccc1)CCc1cc2c(cc1-3)OCO2.[Cl-]
2 | 15.5 | 57 | Active | Active | COc1ccc2cc3[n+](cc2c1OCC(=O)Nc1ccccc1)CCc1cc2c(cc1-3)OCO2.[Cl-]
3 | 9 | 90 | Active | Active | COc1ccc2cc3[n+](cc2c1OC)CCc1cc2c(cc1-3)OCO2.[Cl-] [BERBERINE CHLORIDE]
4 | 14 | 48 | Active | – | COc1ccc2cc3[n+](cc2c1OCC(=O)NCc1ccccc1)CCc1cc2c(cc1-3)OCO2.[Cl-]
